Measurements from ChEMBL document CHEMBL3992568, “Discovery of Antimalarial Azetidine-2-carbonitriles That Inhibit P. falciparum Dihydroorotate Dehydrogenase” (ACS Med Chem Lett, 2017).

Experiments:
Mus musculus = test: Dose normalized AUC (0 to infinity) in CD-1 mouse at 5 mg/kg, po administered as single dose; type: ADME, organism-based; conditions: in vivo
[1] = Initial concentration in CD-1 mouse at 1 mg/kg, iv or 5 mg/kg, po administered as single dose; type: ADME, organism-based; conditions: in vivo
How it was run: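 Female CD-1 mice, single dose. Oral formulation: 70% PEG300/30% (5% dextrose in water) at 0.5 mg/mL. Intravenous formulation: 5% DMSO/10% cremophor/85% water at 0.25 mg/mL. Parameters from non-compartmental analysis.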

**Q.** Which AUC/dose (Mus musculus) does the source give for CCCNC(=O)N1[C@H](C#N)[C@H](c2ccc(-c3ccc(C(F)(F)F)c(C(F)(F)F)c3)cc2)[C@H]1CO here?
**A.** > 54.3 µM·h

**Q.** What about the C0 [1] of the same compound?
**A.** 4.9 µM
